Assay results gathered from unrelated publications.
Protocols differ between the studies behind these lines.
Target: Cytoplasmic tyrosine-protein kinase BMX (BMX, Homo sapiens, UniProt P51813)
Residues used in one study (P51813 1-675): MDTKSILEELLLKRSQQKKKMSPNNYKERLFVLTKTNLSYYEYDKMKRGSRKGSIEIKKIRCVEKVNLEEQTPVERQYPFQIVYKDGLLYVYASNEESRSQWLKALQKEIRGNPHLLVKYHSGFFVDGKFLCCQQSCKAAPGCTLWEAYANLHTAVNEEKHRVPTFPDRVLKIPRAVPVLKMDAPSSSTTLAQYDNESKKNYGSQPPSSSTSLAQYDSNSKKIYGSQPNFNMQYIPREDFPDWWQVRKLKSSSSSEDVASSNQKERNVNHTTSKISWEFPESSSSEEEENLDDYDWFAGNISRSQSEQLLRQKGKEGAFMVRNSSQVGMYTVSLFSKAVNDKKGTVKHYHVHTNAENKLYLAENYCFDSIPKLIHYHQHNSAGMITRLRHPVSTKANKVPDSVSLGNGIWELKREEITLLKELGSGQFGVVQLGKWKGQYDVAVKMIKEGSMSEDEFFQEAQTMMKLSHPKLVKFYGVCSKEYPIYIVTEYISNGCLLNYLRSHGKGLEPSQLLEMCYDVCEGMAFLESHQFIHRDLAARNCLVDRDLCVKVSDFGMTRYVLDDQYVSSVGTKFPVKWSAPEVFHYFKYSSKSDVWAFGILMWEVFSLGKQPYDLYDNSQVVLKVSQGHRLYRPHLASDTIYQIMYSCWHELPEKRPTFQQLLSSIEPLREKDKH

SMILES	test	setting	endpoint	value
CC(=O)C1=C(C)N(c2cccc(C(F)(F)F)c2)C(=O)N[C@@H]1c1ccc(C#N)nc1	cell-free assay, competition with immobilised ligand	1 µM	remaining binding	97.4%
Nc1[nH]nc2nnc(-c3c(-c4ccccc4)nn4ccccc34)cc12	enzyme activity, inhibitor	0.5 µM	remaining activity	84.4%
Cn1c2c(c3ccc(Cl)c(Cl)c31)C(C#N)C1(CCCCC1)NC2=O (racemic)	thermal stability, DSF	10 µM	ΔTm	0.1 °C
CCN(CC)CCNC(=O)c1c(C)[nH]c(/C=C2\C(=O)Nc3ccc(F)cc32)c1C	enzyme activity, inhibitor	10 µM	inhibition	41%
C#Cc1cccc(Nc2ncnc3cc(OCCOC)c(OCCOC)cc23)c1	cell-free assay	0.5 µM	remaining signal	100%
O=C(Nc1cnc(Oc2ccc(F)cc2)nc1)N1CCc2ncccc2[C@@H]1c1ccc(F)cc1	cell-free assay, competition with immobilised ligand	1 µM	remaining binding	94%
COc1cc2nccc(Oc3ccc(NC(=O)c4c5n(n(-c6ccc(F)cc6)c4=O)CCCC5)cc3)c2cc1OC	enzyme activity, inhibitor	0.1 µM	inhibition	22%
O=C(Nc1cccnn1)N1CCC(=Cc2cccc(Oc3ccc(C(F)(F)F)cn3)c2)CC1	cell-free assay, competition with immobilised ligand	1 µM	remaining binding	71%
CNC(=O)c1cc(Oc2ccc(NC(=O)Nc3ccc(Cl)c(C(F)(F)F)c3)cc2)ccn1	enzyme activity, inhibitor	10 µM	inhibition	9%
CCCS(=O)(=O)Nc1ccc(F)c(C(=O)c2c[nH]c3ncc(-c4ccc(Cl)cc4)cc23)c1F	enzyme activity, inhibitor	1 µM	inhibition	< 20%
Cn1c2c(Cl)c(Cl)ccc2c2cn[nH]c(=O)c21	thermal stability, DSF	10 µM	ΔTm	0.4 °C
Oc1ccc(-c2nc(-c3ccncc3)c(-c3ccc(F)cc3)[nH]2)cc1	cell-free assay	0.5 µM	remaining signal	93.9%
Cc1ccc(NC(=O)c2ccc(C)c(C(F)(F)F)c2)cc1C#Cc1nn(C2CCC(O)CC2)c2ncnc(N)c12 (stereo not shown)	cell-free assay	10 µM	remaining signal	-1%
O=C(Nc1cnn(-c2csc(C(=O)NC3COC3)c2)c1)Nc1ccccc1Cl	enzyme activity, inhibitor	5 µM	remaining activity	106%
Cn1c2c(Cl)c(Cl)ccc2c2cc[nH]c(=O)c21	thermal stability, DSF	10 µM	ΔTm	0 °C
Nc1c(C(=O)NCc2ccc(C(=O)NCCCC3CCCCC3)cc2)cnn1-c1ccccc1	cell-free assay, competition with immobilised ligand	0.1 µM	remaining binding	100%
Cn1c2c(c3ccccc31)C(C#N)C(C)(C)NC2=O (stereo not shown)	thermal stability, DSF	10 µM	ΔTm	-0.4 °C
O=C(Nc1ccc(Oc2ccc(F)cc2)cc1)N1CCc2ncccc2[C@H]1c1ccc(F)cc1	cell-free assay, competition with immobilised ligand	1 µM	remaining binding	100%
FC(F)(F)c1ccc(/C=C/c2nc(COc3ccc(CCCCn4ccnn4)cc3)co2)cc1	enzyme activity, inhibitor	0.5 µM	remaining activity	99%
CN(C)C1CCN(CC#Cc2nn(C3CCCC3)c3nc(NCc4ccccc4)ncc23)C1 (stereo not shown)	enzyme activity, inhibitor, FRET	1 µM	inhibition	4%
CS(=O)(=O)c1cc(C2(NC(=O)c3cncc4c3cnn4-c3ccc(F)cc3)CC2)ccn1	cell-free assay, competition with immobilised ligand	1 µM	remaining binding	100%
COc1cc2c(N3CCN(C(=O)Nc4ccc(OC(C)C)cc4)CC3)ncnc2cc1OCCCN1CCCCC1	cell-free assay	0.5 µM	remaining signal	109%
